System: MS2 coat protein
Test: apparent Kd, MS2 coat protein; higher = weaker binding; RNA-MaP array; FMN 200 µM where present
Outline: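 Green signal from SNAP-549-labelled MS2 coat protein was normalised to red-channel RNA signal and to the median Fmax of control clusters. The protein was titrated from 0.7 or 1.5 nM, doubling to 3 µM, without and then with constant ligand, over designs transcribed by stalled E. coli RNA polymerase on Illumina sequencing-chip clusters, in 100 mM Tris-HCl pH 7.5, 80 mM KCl, 4 mM MgCl2, BSA, DTT, yeast tRNA and Tween-20. The apparent Kd is the median of filtered per-cluster binding-curve fits.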

[1] = designed as: ON switch for flavin mononucleotide, no ligand
[2] = ligand present: flavin mononucleotide, designed as: ON switch for flavin mononucleotide
[3] = designed as: OFF switch for flavin mononucleotide, no ligand
[4] = ligand present: flavin mononucleotide, designed as: OFF switch for flavin mononucleotide

Sequence	apparent Kd [1]	apparent Kd [2]	apparent Kd [3]	apparent Kd [4]
UGGUACUAGGGAGGAUAUGGGAAGAUACAUGAGGAUCACCCAUGUUUUAGAAUGCCGAGAGGCAACUAGAAGGCCCUAGUACCU	1110 nM	74.5 nM	–	–
AGUGUCAUCGAGAAGGCCUCAACAUGAGGAUCACCCAUGUUGCAAAAUGGGAGGAUAUCGCGCGAAAAGCUACGUUUCGUAGCA	28.9 nM	11.6 nM	–	–
UUAAUCUAUACAGGAUAUCCAUACGCUGCAUACGGAGAAGGGUAACAAUCAUGAGGACAUGAGGAUCACCCAUGUUUUGAGCAU	42.8 nM	26.3 nM	–	–
ACAUACAUUCGAGGAUAUCGGUGAGAAAUCUUACGAGAAGGCGAUUCAUGAUUUAUUAUCCUGGACAUGAGGAUCACCCAUGUA	97.5 nM	61.1 nM	–	–
GGAUCGAGUGUGAGGAUAUGCUGGUCCUUGGAUCAGCAGAAGGCACAUGAGGAUCACCCAUGUGAAAACGGUCC	–	–	26.6 nM	189 nM
UCCACUGCUGAGAAGGGAUACAUAUGGUUCUAGUCAGGAUAUCGAUACAGUGCAGCAUGAGGACAUGAGGAUCACCCAUGUAUU	25.6 nM	18.6 nM	–	–
GGGAUAAGGCAGAAGGACAUGAGGAUCACCCAUGUAGGAUAUGCCUACAUCCGCAUCUUAGGUCUCGCUCUGUCGCGACCCUCU	8.99 nM	5.29 nM	–	–
AGCUGGAGAGGAUAUACGUAGGAAAAAAAAGUCUGAUCACUACAUGAGGAUCACCCAUGUAGAAGGCUCUGGCA	–	–	21.2 nM	62.2 nM
UUGGACGUCGUAGGAUAUGUAGGAUAUUCCUACAUGAGGAUCACCCAUGUUGACAUGCAAGAAGGACAGAAGGACGAUGUCCAU	240 nM	6.54 nM	–	–
CCGCAUAUGCAGGAUAUCGUAUCGGAAACGAUACGAGAAGGGUAAACAUGAGGAUCACCCAUGUUCCUUAACGG	–	–	18 nM	16.5 nM
CUCGCGUUAGGAUAUGCUAGCUGAGAAUAAUCUGCAGCGGUGCAGAAGGAACAUGAGGAUCACCCAUGUAGGGA	–	–	278 nM	43.6 nM
AUGCCGGGCCGAGGAUAUAAGUCUAGGACAUGAGGAUCACCCAUGUAUGUCUUAGAAGGCGGCCCGGCAAGCCUGUUACAGGCA	27.7 nM	6.6 nM	–	–
AAAAAACAUGAGGAUCACCCAUGUCUUUUGACAUGAGGAUAUGUACAGACUUCGGUCUGUACAGAAGGCAUGUCUU	41.4 nM	17.1 nM	–	–
CCUUGUAGCGGAGGAUAUGGGCCUCACUCAGUCAAAGAGUGAGAAACAUGAGGAUCACCCAUGUCCCAGAAGGCCGCUGCUUGG	17.8 nM	12.8 nM	–	–
GUAGAGUAAGGAUAUAGAGAAUAGGAUAGAAUGGUUAGAAUCUAGAAGGUACAUGAGGAUCACCCAUGUAAUGU	–	–	21.9 nM	19.8 nM
UAUAUUUUUAUAGGAUAUGGAUAUGAUGCAUAUCCAGAAGGGUGAUUAUAAUAUAAUCUAUACAUGAGGAUCACCCAUGUUUAU	242 nM	72 nM	–	–
UUUACUUUGUAGAAGGGUGACAUGAGGAUCACCCAUGUGCGUCGCCUGAAAGACCAGGGUACGCCACAGGAUAUACAAAGUAAG	56.5 nM	40.4 nM	–	–
UGAUAGGACAGAGGAUAUACCGAUAGGAGAUACUAUCGACUAUUCCUCACAUGAGGAUCACCCAUGUAGAAGGCUGUCCUAUCU	–	–	15.5 nM	60.2 nM
AAAAAGUCAGGAUAUACAAAAGUGCGAAAGCACAAAAGGAAACAUGAGGAUCACCCAUGUAGAAGGGACAAGAA	–	–	32.6 nM	27.5 nM
CUAUGAGCGAUAGGAUAUACUGAGAUUGAGUGGGUAGAAGGAUCGAUCGUGUAGAAGACAUGAGGAUCACCCAUGUUACGGGCC	115 nM	147 nM	–	–
AGCUAGUGAGGAUAUACAAGAAUAUAAACGAACAUAAAGGGACAUGAGGAUCACCCAUGUAGAAGGCACUAGCA	–	–	37.6 nM	243 nM
UUACCUUAUGAGAAGGCGGUCAUGAAACAUGAUCGAGGAUAUCAUGUAAACAUGAGGAUCACCCAUGUAUGGGUAUUAUGGUAU	142 nM	27.3 nM	–	–
CGGAAUUGUACAGGAUAUGAGGGUGCCUGAGCCUCAGAAGGGUAGACCGACAUGAGGAUCACCCAUGUAUGUGGAUAACGUCCG	75.5 nM	336 nM	–	–
GCCUUAUCGGUCAGGAUAUACACCCGCCAGUUGUUGUAGAAGGGACAUGAGGAUCACCCAUGUACAUUACAUUG	–	–	21.2 nM	33.8 nM

Sequence	apparent Kd [1]	apparent Kd [2]	apparent Kd [3]	apparent Kd [4]
GGGCUGUCAGGAUAUAGUUCGAGUUCGGAAAUGAGCUUGAGCUAGAAGGGACAUGAGGAUCACCCAUGUGGCCC	–	–	31.1 nM	34.2 nM
UCACGGGAUUGAGGAUAUAUAUUAAUUUUUACAAUAGAAGGCAAAUUUUUAGUUUUUUCACUUUACAUGAGGAUCACCCAUGUU	–	–	27.5 nM	25.5 nM
AAAAGACAUGAGGAUCACCCAUGUAAAAACAUAGGAGGAUAUGUCUGGAAACUAGACUGGACAGAAGGCCUUUGUC	33.3 nM	25 nM	–	–
AUUUUGUGAGGAUAUGUGGCUUCGAUCGUGAAAACGAGGCUACAGAAGGCACAUGAGGAUCACCCAUGUUCCUA	–	–	20.5 nM	169 nM
CGCAAGUAUACAUGAGGAUCACCCAUGUCAGAAAGGGUAAUCAGAAGGUACUAUUAGAGAUAGAGUAAGGAUAUGAAAUUUGUG	399 nM	110 nM	–	–
AGAGAAUAGGUAGGAUAUCUUAAUAGAAAGAAUAGAGAAGGACCACAUGAGGAUCACCCAUGUGAAGUCUUGAGACUACAUGGU	–	–	18.1 nM	22.9 nM
AAUAUGAGCUGGAAUAAAACCUGAACAUGAGGAUCACCCAUGUAGGAUAUCAGCACGAUAAGUGCUGAGAAGGACAACCAGCUC	–	–	14 nM	14.6 nM
CAUAACUUUGAUCUCUCCUACAUGAGGAUCACCCAUGUUGAGAGAAGGAGGCGGCGGAGUGCCGCCUAGGAUAUCUGAAGGGUC	–	–	6.06 nM	7.35 nM
GCGUUGAACGAGAAGGCCAAUACAUGAGGAUCACCCAUGUUUAGAUGUUUUGGAGGAUAUCGUACGUAUUCAAUAUUGCAACGC	–	–	10.9 nM	9.94 nM
AGAAGUUUGUAGAAGGACGACUAAUUUGUAUUCGUAGGAUAUACUAUUUACAUGAGGAUCACCCAUGUUUAAAUGGAACAAUGU	–	–	7 nM	10.2 nM
AAUUCAAACAGAGGAUAUUGUUUAUCUCUAUUGCAAGAAGGCUGAUCUUACUACCCACUUAUGAAACAUGAGGAUCACCCAUGU	34.6 nM	30.1 nM	–	–
CGUAGGAUGCAGAAGGCAUGAACAUGAGGAUCACCCAUGUGAAAACACAUGAGGAUAUGCAUCCUACGAAAAGUGCGAAAGCAC	5.89 nM	4.69 nM	–	–
CUAUUUUGUGCCUCAUUUACAUGAGGAUCACCCAUGUUAACUUAGGAUAUAUUUAUAUUGUUAGAGUAGAAGGAAGUACAAUUU	–	–	83.5 nM	55.9 nM
UGAUCGAGAGAUCUUAGAUUCUGGUAGGAUAUAAAACAAUUGCGCUUUACAUGAGGAUCACCCAUGUAGAAGGACUAGAGUCUA	–	–	6.72 nM	5.96 nM
UUAGGAUCAGGAUAUGAUGUUUUAAACAUGAGGAUCACCCAUGUAGAUCCUGAAUCAACAUCAGAAGGGAUAAUUU	–	–	56.6 nM	184 nM
GCUGGGUAGGCAGGAUAUCCUCGCGCAAACACAUGAGGAUCACCCAUGUACACAAAACGUGAUAUGGAGAAGGGCUGACCCACA	33.2 nM	6.68 nM	–	–
AGCCUACAUGAGGAUCACCCAUGUCAGGAUAUCUCGCGACAUGUCAAGUUCACGUUGCAGAGAAGGGACUCGGG	–	–	56.6 nM	63.6 nM
GUCCUUAACGAGGAUAUCGGGCGGGUUUUUGUUUGAGAAGGUGUGACAUGAGGAUCACCCAUGUGGCGCGUGGG	–	–	318 nM	258 nM
GUAGAGUAAGGAUAUGGUGAAUAGGAUAGAAUGGUUAGAAAUCAGAAGGUACAUGAGGAUCACCCAUGUAAUGU	–	–	23 nM	22.4 nM
AAUUAUAUGUAGAAGGUACUAACAUAUGUGUUGUAAGGAUAUACCAAAUUAUUAGUUAUCAAGUUACAUGAGGAUCACCCAUGU	12.3 nM	7.36 nM	–	–
CGGUACUUAGGAUAUACAUGAGGAUCACCCAUGUAGAAAUGGUGGGUGCCGUCCUGUGGUAGAAGGAAGAAUCG	–	–	28.5 nM	50.2 nM
AUGGUACAUGAGGAUCACCCAUGUUAGGAUAUCGCGUGUUCUAAAACUAAGAGAUACACGAGAAGGGACGACAU	–	–	90.2 nM	67.7 nM
UAUGGGUGUGUGAGGAUAUACGAAGGCAGUGGCCAGUAGAAGGUACAUGAGGAUCACCCAUGUGUCCAAAAGUG	–	–	14.1 nM	18.4 nM
GCCUCAUAGUAGAAGGGACUUAGGCAGUUAAGCAUCAUCUCCAUUUCACAUGAGGAUCACCCAUGUCAGGAUAUACUAAGAGGC	–	–	9.39 nM	24.5 nM

Source: the EternaBench riboswitch data
